The source made the active and inactive calls. The rule behind the calls is not given here.
Columns and labels:
[1] = target: Cyclin-dependent kinase 2/cyclin E1 (Homo sapiens, UniProt P24941); assay: Inhibition of His-tagged CDK2/Cyclin-E1 (unknown origin) expressed in baculovirus infected Sf9 insect cells using histone H1 as substrate measured in presence of [gamma-33P]ATP; format: cell-based
SUD4 = assay: Antiproliferative activity against human SUDHL4 cells assessed as growth inhibition measured after 72 hrs by calcein AM dye-based fluorescence assay; format: functional, cell-based; conditions: SU-DHL-4, 72 h
JeKo-1 = assay: Antiproliferative activity against human JeKo1 cells assessed as growth inhibition measured after 72 hrs by calcein AM dye-based fluorescence assay; format: functional, cell-based; conditions: JeKo-1, 72 h
Procedure, shortened: (§1)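 Cells exposed in triplicate to six concentrations for 72 h; calcein AM added for 1 h, live-cell fluorescence read at 485/538 nm (ex/em). GI50 taken from dose-response curves.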

Maver1 [2] = assay: Antiproliferative activity against human Maver1 cells assessed as growth inhibition measured after 72 hrs by calcein AM dye-based fluorescence assay; format: functional, cell-based; conditions: Maver1, 72 h; procedure, shortened: as §1
[3] = Antiproliferative activity against human UPF1H cells assessed as growth inhibition measured after 72 hrs by calcein AM dye-based fluorescence assay; format: functional, cell-based; procedure, shortened: as §1
Homo sapiens [4] = species: Homo sapiens; assay: Induction of apoptosis in human Mino cells assessed as induction of PARP1 cleavage at 12.5 nM after 2 to 24 hrs by immunoblotting analysis; format: functional, cell-based
Procedure, shortened: (§2)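 Lymphoma cell lines were cultured as the providers instruct and exposed to compound at several doses or for several times. Lysates were run on SDS-PAGE and blotted to nitrocellulose. Blots were blocked, incubated overnight with primary antibodies diluted in PBS with 5% milk and 0.1% Tween 20, then with peroxidase-conjugated secondaries, and detected by chemiluminescence on a CCD camera.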

Homo sapiens [5] = species: Homo sapiens; assay: Induction of apoptosis in human Mino cells assessed as caspase 3 activation at 12.5 nM after 2 to 24 hrs by immunoblotting analysis; format: functional, cell-based; procedure, shortened: as §2
[6] = target: Cyclin-dependent kinase 9 (Homo sapiens) (UniProt P50750); assay: Inhibition of CDK9 in human Mino cells assessed as decrease in phosphorylation of RNA polymerase 2 C-terminal domain at Ser 5 residue at 12.5 nM by immunoblotting analysis; format: cell-based; conditions: TDE = time-dependent effect
Procedure, shortened: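 MINO lymphoma cells exposed to 12.5 nM for up to 24 h (time course). Lysates separated by SDS-PAGE, transferred to nitrocellulose, probed overnight with specific primary antibodies diluted in PBS with 5% milk and 0.1% Tween 20, then peroxidase-conjugated secondaries; chemiluminescence imaged with a CCD camera.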

[7] = target: Cyclin-dependent kinase 2 (Homo sapiens) (UniProt P24941); assay: Inhibition of CDK2 in human Mino cells assessed as decrease in phosphorylation of Rb at Ser 780 residue at 12.5 nM by immunoblotting analysis; format: cell-based; conditions: TDE = time-dependent effect
Procedure, shortened: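 MINO lymphoma cells were treated at 12.5 nM, with time points over 24 h. Lysates were separated by SDS-PAGE and blotted to nitrocellulose. Phospho-RNA polymerase II CTD (Ser2, Ser5) and phospho-Rb (Ser608, Ser780) were probed with primary antibodies overnight and peroxidase-conjugated secondaries. Detection was by chemiluminescence on a CCD camera.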

Mus musculus [8] = assay: Ex vivo antitumor activity against human Mino cells xenografted NSG mouse assessed as cleavage of PARP1 at 5 to 10 mg/kg, iv measured after 24 hrs by immunoblotting analysis; format: functional, organism-based
Procedure, shortened: (§3)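 NSG mice bearing palpable s.c. tumors received a single i.v. dose (5 or 10 mg/kg) and were euthanized after 24 h. Excised tumors were filtered through 45 µm nylon mesh, lysed and run on SDS-PAGE, transferred to nitrocellulose, probed overnight with primary antibodies in PBS with 5% milk and 0.1% Tween 20, then peroxidase secondaries, with chemiluminescent detection.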

Mus musculus [9] = assay: Ex vivo antitumor activity against Maver1 xenografted NSG mouse assessed as increase in cleaved caspase7 expression t 10 mg/kg, iv measured after 24 hrs by immunoblotting analysis; format: functional, organism-based; procedure, shortened: as §3
Mus musculus [10] = assay: Ex vivo antitumor activity against Maver1 xenografted NSG mouse assessed as increase in cleaved caspase9 expression at 10 mg/kg, iv measured after 24 hrs by immunoblotting analysis; format: functional, organism-based; procedure, shortened: as §3
Mus musculus [11] = assay: Ex vivo antitumor activity against Maver1 xenografted NSG mouse assessed as down regulation of MCL-1 expression at 10 mg/kg, iv measured after 24 hrs by immunoblotting analysis; format: functional, organism-based; procedure, shortened: as §3
Mus musculus [12] = assay: Ex vivo antitumor activity against Maver1 xenografted NSG mouse assessed as effect on BCL-2 expression at 10 mg/kg, iv measured after 24 hrs by immunoblotting analysis; format: functional, organism-based; procedure, shortened: as §3
Maver1 [13] = assay: Antitumor activity against human Maver1 cells xenografted in NSG mouse assessed as inhibition of tumor growth at 9 mg/kg measured on day 13 in presence of BCL2 inhibitor venetoclax by caliper method; format: functional, organism-based
Procedure, shortened: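 MAVER-1 cells implanted s.c. in NSG mice. Groups: vehicle n=6, 9 mg/kg n=8, venetoclax 20 mg/kg n=8, combination n=10. Tumors measured daily by caliper in two perpendicular dimensions. Mean volumes ±SD tracked from therapy start (day 1).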

Maver1 [14] = assay: Induction of apoptosis in human Maver1 cells assessed as induction of PARP1 cleavage at 1.5 to 12.5 nM after 24 hrs by immunoblot analysis; format: functional, cell-based; procedure, shortened: as §2
Mus musculus [15] = assay: Ex vivo antitumor activity against human UPF1H cells xenografted NSG mouse assessed as effect on BCL2 expression at 5 to 10 mg/kg, iv measured after 24 hrs by immunoblotting analysis; format: functional, organism-based
Procedure, shortened: (§4)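 Female NSG mice, 8-12 weeks old, implanted s.c. with lymphoma cells. Once tumors were palpable, mice received a single tail-vein i.v. dose (5 or 10 mg/kg) of compound dissolved in PBS. Mice were euthanized 24 h later. Tumors were excised, filtered through 45 µm nylon mesh and lysed, then proteins were analysed by immunoblotting.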

Mus musculus [16] = assay: Ex vivo antitumor activity against human UPF1H cells xenografted NSG mouse assessed as cleavage of PARP1 at 5 to 10 mg/kg, iv measured after 24 hrs by immunoblotting analysis; format: functional, organism-based; procedure, shortened: as §4
Mus musculus [17] = assay: Ex vivo antitumor activity against human UPF1H cells xenografted NSG mouse assessed as increase in cleaved caspase 9 expression at 5 to 10 mg/kg, iv measured after 24 hrs by immunoblotting analysis; format: functional, organism-based; procedure, shortened: as §4
Mus musculus [18] = assay: Ex vivo antitumor activity against human UPF1H cells xenografted NSG mouse assessed as down regulation of XIAP expression at 5 to 10 mg/kg, iv measured after 24 hrs by immunoblotting analysis; format: functional, organism-based; procedure, shortened: as §4
Mus musculus [19] = assay: Ex vivo antitumor activity against human UPF1H cells xenografted NSG mouse assessed as down regulation of MCL1 expression at 5 to 10 mg/kg, iv measured after 24 hrs by immunoblotting analysis; format: functional, organism-based; procedure, shortened: as §4
Mus musculus [20] = assay: Ex vivo antitumor activity against human Mino cells xenografted NSG mouse decrease in phosphorylation of RNA polymerase 2 C-terminal domain at Ser 5 residue at 5 to 10 mg/kg, iv measured after 24 hrs by immunoblotting analysis; format: functional, organism-based; procedure, shortened: as §4
Mus musculus [21] = assay: Ex vivo antitumor activity against human UPF1H cells xenografted NSG mouse decrease in phosphorylation of RNA polymerase 2 C-terminal domain at Ser 5 residue at 5 to 10 mg/kg, iv measured after 24 hrs by immunoblotting analysis; format: functional, organism-based; procedure, shortened: as §4
Mus musculus [22] = assay: Ex vivo antitumor activity against patient derived VFN-M1 cells xenografted NSG mouse assessed as down regulation of MCL1 expression at 10 mg/kg, iv measured after 24 hrs by immunoblotting analysis

Cyclin-dependent kinase 9 (Homo sapiens), sequence (P50750 whole entry, the tested form may be a part): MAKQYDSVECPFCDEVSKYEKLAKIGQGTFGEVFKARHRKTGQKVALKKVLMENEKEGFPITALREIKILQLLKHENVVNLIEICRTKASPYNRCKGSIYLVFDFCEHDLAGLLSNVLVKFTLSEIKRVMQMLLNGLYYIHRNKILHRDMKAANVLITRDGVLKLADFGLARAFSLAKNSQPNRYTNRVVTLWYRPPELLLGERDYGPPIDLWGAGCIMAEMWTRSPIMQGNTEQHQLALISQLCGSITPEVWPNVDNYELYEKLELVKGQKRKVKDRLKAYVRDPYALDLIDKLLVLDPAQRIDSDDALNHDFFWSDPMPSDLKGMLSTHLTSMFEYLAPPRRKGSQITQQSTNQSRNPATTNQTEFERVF

## CC(C)c1n[nH]c2c(NCc3ccc(-c4ccccn4)cc3)nc(SCCN)nc12
[1]
  IC50: 2 nM
SUD4
  GI50: 15 nM
JeKo-1
  GI50: 14 nM
  IC50: 14 nM
Maver1 [2]
  GI50: 13 nM
  IC50: 13 nM
[3]
  GI50: 25 nM
  IC50: 25 nM
Homo sapiens [4]
  Activity: Active
Homo sapiens [5]
  Activity: Active
[6]
  inhibition: Tde
[7]
  inhibition: Tde
Mus musculus [8]
  Activity: Active
Mus musculus [9]
  Activity: Active
Mus musculus [10]
  Activity: Active
Mus musculus [11]
  Activity: Active
Mus musculus [12]
  Activity: inactive
Maver1 [13]
  TGI: Active
Maver1 [14]
  Activity: Active
Mus musculus [15]
  Activity: inactive
Mus musculus [16]
  Activity: Active
Mus musculus [17]
  Activity: Active
Mus musculus [18]
  Activity: Active
Mus musculus [19]
  Activity: Active
Mus musculus [20]
  Activity: Active
Mus musculus [21]
  Activity: Active
Mus musculus [22]
  Activity: Active

Source: ChEMBL document CHEMBL4385606, “3,5,7-Substituted Pyrazolo[4,3- d]pyrimidine Inhibitors of Cyclin-Dependent Kinases and Their Evaluation in Lymphoma Models” (J Med Chem, 2019)
